Assay [1] deals with mantle cell lymphoma. The conditions noted are these: refractory or relapsed MCL patients; cited from earlier work.
Assay [2] deals with Granta 519 and Z138C cells. Briefly: apoptosis markers. Type of assay: cell-based, human. Put shortly: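 Granta 519 and Z138C cells were treated with test compound, then lysed in NP-40 buffer. Western blots on nitrocellulose assessed full-length caspases 3, 7 and 9 and PARP cleavage as apoptosis markers.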
The test system of assay [3] is Granta 519 and Z138 cell lines. Briefly: MAP kinase pathway. Type of assay: cell-based, human. The conditions noted are these: 24 hrs.
In another assay the test system is HeLa cells. In words: TNF-α induced p65 NF-kB phosphorylation western blot. Type of assay: cell-based, human. The following applies: 5ng/ml TNF-α for 5 min after treatment. Put shortly:
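Positive-control system: HeLa cells were pretreated with test compound, then stimulated with 5ng/ml TNF-α for 5 min. Phospho-p65 NF-kB was assessed by western blot of whole-cell extracts.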
(A western blot detects proteins with antibodies after separation by electrophoresis.)

Another assay has as its target PI3K-δ (Homo sapiens, UniProt O00329). In words: in vitro kinase assay, recombinant protein. Type of assay: biochemical. Put shortly: (§1)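 Recombinant kinases were incubated with the indicated concentrations of test compound in in vitro kinase assays. Activity values were plotted against log drug concentration. IC50 came from sigmoidal non-linear regression with variable slope.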

Assay [4] deals with Granta 519 and Z138C cells. Briefly: CDK4/CYCLIN D/Rb pathway western blot. Type of assay: cell-based, human. The following applies: 24 hours. Put shortly:
(§2)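 Granta 519 and Z138C cells (RPMI or DMEM, 10% FBS, pen-strep, 37°C, 5% CO₂) received vehicle or increasing concentrations of test compound for 24 hours. Whole-cell extracts were made in NP-40 lysis buffer (Tris pH 7.4, NaF, Na₃VO₄), run on SDS-PAGE and blotted to nitrocellulose. Detection used infrared imaging, GAPDH was the loading control, and 4 independent experiments were done.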

The subject of assay [5] is exponentially growing Z138 cells. In words: p65. Type of assay: cell-based, human. The following applies: 24 hrs. Put shortly:
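Exponentially growing Z138 cells were exposed to test compound. Whole-cell extracts were probed by western blot for p65 (NF-kB) phosphorylation.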

For assay [6], the system named is Granta 519 and Z138C cells. In words: PI3K/AKT/mTOR pathway western blot. Type of assay: cell-based, human. The following applies: 24 hours. Put shortly:
as §2

For a further assay, the system named is Z138C cells. Briefly: cell cycle distribution, propidium iodide flow cytometry. Type of assay: cell-based, human. The conditions noted are these: 24 hours. Put shortly:
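Z138C cells were treated with DMSO or increasing concentrations of test compound for 24 hours. They were then ethanol-fixed, PBS-washed and stained with RNase plus propidium iodide at 37°C for 20 min. DNA content was measured by flow cytometry to assign cell-cycle phases.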
For orientation: In flow cytometry, cells or beads pass a laser one at a time.

A further assay concerns the target ARK5 (Homo sapiens, UniProt O60285). Briefly: in vitro kinase assay, recombinant protein. The class given is biochemical. Put shortly:
as §1

Assay [7] relates to mantle cell lymphoma. The following applies: Phase I trial, patients with refractory disease; cited from earlier work.

What is called IC50 is the midpoint of a concentration-inhibition curve.

Sequence of PI3K-δ (O00329 whole entry): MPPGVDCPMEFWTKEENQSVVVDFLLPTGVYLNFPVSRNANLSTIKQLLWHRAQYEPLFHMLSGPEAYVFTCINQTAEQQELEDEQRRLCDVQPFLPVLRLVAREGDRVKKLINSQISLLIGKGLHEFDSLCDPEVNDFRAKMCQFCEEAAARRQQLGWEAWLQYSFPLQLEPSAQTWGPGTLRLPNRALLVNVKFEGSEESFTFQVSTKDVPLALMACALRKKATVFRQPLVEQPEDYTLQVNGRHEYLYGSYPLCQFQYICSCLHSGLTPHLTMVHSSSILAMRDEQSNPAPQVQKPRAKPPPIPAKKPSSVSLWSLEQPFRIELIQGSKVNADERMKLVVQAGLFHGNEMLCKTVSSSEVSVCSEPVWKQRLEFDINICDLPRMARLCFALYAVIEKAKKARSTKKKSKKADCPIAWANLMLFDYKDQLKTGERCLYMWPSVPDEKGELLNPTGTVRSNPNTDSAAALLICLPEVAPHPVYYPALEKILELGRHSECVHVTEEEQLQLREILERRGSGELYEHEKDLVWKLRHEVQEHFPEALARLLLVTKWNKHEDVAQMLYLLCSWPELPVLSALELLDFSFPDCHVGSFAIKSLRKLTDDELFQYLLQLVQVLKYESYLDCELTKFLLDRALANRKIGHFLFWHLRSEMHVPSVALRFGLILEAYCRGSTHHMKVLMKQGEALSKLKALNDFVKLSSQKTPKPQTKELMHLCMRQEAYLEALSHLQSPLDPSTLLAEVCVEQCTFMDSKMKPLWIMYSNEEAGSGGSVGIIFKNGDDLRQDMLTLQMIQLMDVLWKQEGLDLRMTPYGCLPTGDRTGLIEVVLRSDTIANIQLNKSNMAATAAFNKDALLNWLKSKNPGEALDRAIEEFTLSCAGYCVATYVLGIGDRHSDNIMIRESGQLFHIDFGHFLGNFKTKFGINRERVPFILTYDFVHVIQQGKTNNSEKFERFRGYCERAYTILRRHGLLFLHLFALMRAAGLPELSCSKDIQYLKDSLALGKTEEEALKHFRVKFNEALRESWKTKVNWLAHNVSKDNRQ
Sequence of PI3K-δ (P27986 whole entry partner): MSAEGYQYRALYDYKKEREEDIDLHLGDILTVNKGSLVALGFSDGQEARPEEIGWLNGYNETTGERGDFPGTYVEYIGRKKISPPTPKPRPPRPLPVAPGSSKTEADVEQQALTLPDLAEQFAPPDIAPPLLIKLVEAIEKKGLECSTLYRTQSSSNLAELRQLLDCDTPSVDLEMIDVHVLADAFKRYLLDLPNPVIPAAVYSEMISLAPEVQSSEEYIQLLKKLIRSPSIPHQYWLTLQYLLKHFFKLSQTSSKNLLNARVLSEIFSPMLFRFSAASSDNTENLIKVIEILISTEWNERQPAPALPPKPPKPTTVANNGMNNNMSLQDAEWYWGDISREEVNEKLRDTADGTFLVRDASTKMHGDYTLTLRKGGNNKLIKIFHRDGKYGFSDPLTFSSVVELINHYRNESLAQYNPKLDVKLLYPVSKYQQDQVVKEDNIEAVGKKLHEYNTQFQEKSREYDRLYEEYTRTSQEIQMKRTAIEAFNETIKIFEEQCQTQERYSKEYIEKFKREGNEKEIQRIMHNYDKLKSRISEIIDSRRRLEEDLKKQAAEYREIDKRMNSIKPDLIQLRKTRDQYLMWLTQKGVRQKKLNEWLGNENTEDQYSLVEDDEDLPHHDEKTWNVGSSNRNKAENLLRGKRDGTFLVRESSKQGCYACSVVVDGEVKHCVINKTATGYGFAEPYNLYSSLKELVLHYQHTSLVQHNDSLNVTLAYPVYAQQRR
Sequence of ARK5 (O60285 whole entry): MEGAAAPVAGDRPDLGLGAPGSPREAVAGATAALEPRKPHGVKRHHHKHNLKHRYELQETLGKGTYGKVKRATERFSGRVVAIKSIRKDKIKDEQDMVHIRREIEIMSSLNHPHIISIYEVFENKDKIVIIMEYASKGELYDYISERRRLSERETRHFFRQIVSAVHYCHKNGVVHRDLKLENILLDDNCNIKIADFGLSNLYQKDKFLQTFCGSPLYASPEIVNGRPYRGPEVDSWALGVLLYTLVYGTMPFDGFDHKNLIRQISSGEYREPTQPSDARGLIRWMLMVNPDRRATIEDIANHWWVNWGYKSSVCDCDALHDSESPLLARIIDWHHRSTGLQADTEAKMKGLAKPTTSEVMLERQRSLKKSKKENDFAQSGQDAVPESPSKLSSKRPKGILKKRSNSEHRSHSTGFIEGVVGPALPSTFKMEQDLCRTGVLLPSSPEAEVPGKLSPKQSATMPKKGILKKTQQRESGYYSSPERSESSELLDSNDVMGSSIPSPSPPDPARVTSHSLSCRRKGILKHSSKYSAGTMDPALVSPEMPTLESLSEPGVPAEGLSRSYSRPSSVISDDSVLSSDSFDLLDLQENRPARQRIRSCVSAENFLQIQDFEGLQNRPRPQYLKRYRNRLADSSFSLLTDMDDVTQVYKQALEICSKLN

As for `C=CC(=O)N1CCC[C@@H](n2nc(-c3ccc(Oc4ccccc4)cc3)c3c(N)ncnc32)C1` [Ibrutinib], the “patients with complete remission” value with mantle cell lymphoma [1] is given as “approximately 21%”.

As to `CC(=O)c1c(C)c2cnc(Nc3ccc(N4CCNCC4)cn3)nc2n(C2CCCC2)c1=O` [PD0332991, reference compound], the “PARP cleavage at lower concentrations” value in [2] (72–96 hrs incubation, data not shown) is given as “did not show any PARP cleavage”. Further, the “evidence of apoptosis (PARP cleavage, caspases)” value in assay [2] (24 hrs, increasing concentrations) is “no evidence of apoptosis”. Besides, the “phosphorylation status of MEK or ERK kinases” value in [3] is listed as “neither ON123300 nor PD0332991 has any effect”. Besides, the “phosphorylation status of p65” value in the assay on HeLa cells is reported as “little or no effect”. Moreover, the IC50 at PI3K-δ was more than 10 µM. At PI3K-δ (in vitro kinase assay), the “inhibitory activity against PI3K-δ” value is “failed to show any inhibitory activity”. Also, in [4], the “levels of CDK4 and CDK2” value was “unaffected”; the p21 levels result is recorded as “not readily seen”. For the same compound, in assay [4] (increasing concentrations), the “phosphorylation of pRb and p130” value is “inhibited the phosphorylation of pRb and p130”. Moreover, the “phosphorylation status of p65 (NF-kB)” value in assay [5] is reported as “no change”. In addition, the “phosphorylation status of AKT, mTOR, 4EBP1 and S6 ribosomal protein (S6RB)” value in assay [6] is recorded as “no discernable change”. In addition, the “accumulation of cells in the sub-G1 phase” value with Z138C cells (for ON123300 at higher concentrations) was “little or no accumulation of cells in the sub-G1 phase”. For the same compound, the “accumulation of cells in the G1 phase” value in the assay with Z138C cells (increasing concentrations) was “rapid accumulation of the cells in the G1 phase”. Besides, the IC50 on ARK5 is more than 5 µM.

On to `Nc1ccc2ncnc(NCCc3ccc(Oc4ccccc4)cc3)c2c1` [QNZ], for which, in the assay on HeLa cells, the “phosphorylation status of p65” value is given as “strong inhibition”.

As to `N#CC(=C(/N)Sc1ccccc1N)/C(C#N)=C(/N)Sc1ccccc1N` [U0126], the “phosphorylation status of MEK or ERK kinases” value in assay [3] was “potently inhibited”.

Take `CC[C@H](Nc1ncnc2[nH]cnc12)c1nc2cccc(F)c2c(=O)n1-c1ccccc1` [idelalisib]: the “efficacy as a single agent” value in the assay with mantle cell lymphoma [7] is recorded as “modestly effective”.

The values are drawn from publication PMC4703501 (Leukemia, 2015).
